The nature of the data set: Toxicity liver stage against HepG2, at 10uM. Particulars: human, HepG2-A16-CD81EGFP cells; read-out: INHIBITION
The arrangement: test concentration 10 uM, cell line HepG2-A16-CD81EGFP. Format: cell-based. Summed up: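 Uninfected HepG2-A16-CD81EGFP cells, 3 × 10^3 per well, 1536-well, plated on prespotted compound at 10 μM final, parasite-free screening media added to match infected plates; puromycin 10 μM positive, DMSO 0.5% negative; run in parallel with 48 h PbLuc assay at 37 °C, 5% CO2; viability by CellTiter-Glo luminescence, normalized to controls.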
Consider `O=C(NC[C@H]1OC[C@@H](N(CC2CC2)CC2CC2)[C@@H]1O)Nc1ccccc1`, for which the cytotoxicity at 10 µM is -2.62%.

Consider `CC(=O)N1CCC(N2CCOC[C@H]2c2nc(-c3ccncc3)c[nH]2)CC1`, for which the cytotoxicity at 10 µM is 1.58%.

Regarding `CCOC(=O)[C@H]1[C@@H](O)C(=O)N(C)C12CCN(C(=O)CC1CCCC1)CC2`, the cytotoxicity at 10 µM was -1%.

`COCCCNC(=O)c1cc(-c2ccc(OC)cc2)nn1C`: the cytotoxicity at 10 µM was 1.54%.

With `Cc1nnc2ccc(OCCNS(=O)(=O)c3cccs3)nn12`, the cytotoxicity at 10 µM was -12.1%.

`O=C(c1ccc(F)cc1F)N(CC(F)(F)F)C1CCOCC1`: the cytotoxicity at 10 µM is 1.24%.

As for `O=C(c1ccnnc1)N1CCO[C@H]2[C@@H](OCc3cccnc3)CC[C@@H]21`, the cytotoxicity at 10 µM was 2.93%.

As to `COc1nn(C)c2c1CCCN(C(=O)c1ccccc1F)C2`, the cytotoxicity at 10 µM was 11.5%.

Turning to `O=C1COC2(CCN(S(=O)(=O)C3CC3)CC2)CN1c1ccsc1`, the cytotoxicity at 10 µM worked out at 6.12%.

Turning to `O=C(c1ccc2c(c1)OCO2)N1CCCSCC1CN1CCCC1` (configuration not stated), the cytotoxicity at 10 µM is 6.95%.

With `O=C(CNC(=O)C1(c2ccc(F)cc2F)CCC1)Nc1ccccn1`, the cytotoxicity at 10 µM was -16.5%.

For `Cc1ncc2c(n1)CN(CC1CCCCO1)CC2` (configuration not stated), the cytotoxicity at 10 µM is -2.3%.

Take `Cc1ccc(CC(=O)NCC(O)c2cccc(C(F)(F)F)c2)cn1` (configuration not stated): the cytotoxicity at 10 µM is -18.6%.

`Cc1ncccc1NS(=O)(=O)Cc1cccc(F)c1`: the cytotoxicity at 10 µM turned out to be 2.43%.

On to `O=C1CSc2ccc(C(=O)N3CCCC(n4cccn4)C3)cc2N1` (configuration not stated), for which the cytotoxicity at 10 µM was -6.65%.

Consider `Cc1ccc(C(F)(F)F)cc1NC(=O)C1CCCN1` (configuration not stated), for which the cytotoxicity at 10 µM came out at 4.28%.

Regarding `Cc1nc(C(=O)N(C)CC(F)(F)C(F)(F)F)c2ccccn12`, the cytotoxicity at 10 µM was 2.56%.

For `CN1C(=O)CCc2cc(NS(=O)(=O)Cc3cccc(F)c3)ccc21`, the cytotoxicity at 10 µM was determined as 3.6%.

For `O=C1CC2(CCSC2)C(=O)N1Cc1coc(-c2cccc(F)c2)n1` (configuration not stated), the cytotoxicity at 10 µM is -0.237%.

In the case of `CN(Cc1ccc(C#N)cc1)CC1CCS(=O)(=O)C1` (configuration not stated), the cytotoxicity at 10 µM was -5.78%.

On to `CC(C(=O)N1CCN(C(=O)c2ccc(F)cc2)CC1)n1ccnc1` (configuration not stated), for which the cytotoxicity at 10 µM is -2.2%.

In the case of `CCCN(C1CCc2ccccc2C1)S(C)(=O)=O` (configuration not stated), the cytotoxicity at 10 µM amounted to 0.595%.

With `NC(=O)COc1cccc(C(=O)NCc2ccc(Cl)s2)c1`, the cytotoxicity at 10 µM was -0.935%.

With `Cc1ccc(O)c(CNC2CCc3nc(C)nn3C2)n1` (configuration not stated), the cytotoxicity at 10 µM was -1.08%.

Regarding `COc1cc(F)ccc1N(C)Cc1cccnc1`, the cytotoxicity at 10 µM is -3.47%.

With `Cc1cc(NCC2CC(=O)Nc3ccccc32)nc(C)n1` (configuration not stated), the cytotoxicity at 10 µM was determined as 0.344%.

With `Cc1cc(=O)n(C)cc1NC(=O)CC1CCC1`, the cytotoxicity at 10 µM was -9.64%.

As to `O=C(NCCc1ccccn1)N1CCSC2(CCCCC2)C1`, the cytotoxicity at 10 µM is -18.6%.

With `CCN(Cc1ccoc1)C(C(N)=O)c1cccc(Br)c1` (configuration not stated), the cytotoxicity at 10 µM stood at 2.34%.

For the compound `Cc1cccnc1CNC(=O)NC(C)Cc1c(C)nn(C)c1C` (configuration not stated), the cytotoxicity at 10 µM was 3.92%.

Take `Cc1noc(CNC(=O)[C@@H](C)NC(=O)OC(C)(C)C)n1`: the cytotoxicity at 10 µM is 4.91%.

Consider `N#Cc1ccc(OCCN2CCNC(=O)C2c2cccs2)cc1` (configuration not stated), for which the cytotoxicity at 10 µM is -2.62%.

Take `Cc1ccccc1C(CC(=O)N1CCc2sccc2C1)NC(N)=O` (configuration not stated): the cytotoxicity at 10 µM came out at 0.0773%.

Regarding `CCc1cc(C(=O)N2CCc3c(ncn3CCc3ccccc3)C2)[nH]n1`, the cytotoxicity at 10 µM was -3.64%.

Take `CN1CCN(c2ccc(C(=O)N3CCCC(c4ncc[nH]4)C3)cc2)CC1` (configuration not stated): the cytotoxicity at 10 µM is 4.15%.

As to `O=C(c1ccc2nccnc2c1)N1C[C@@H](CN2CCCC2)[C@@H](CO)C1`, the cytotoxicity at 10 µM came to 4.23%.

On to `O=C(c1cncc(NCC2COc3ccccc3C2)n1)N1CCOCC1` (configuration not stated), for which the cytotoxicity at 10 µM is -3.37%.

As for `Cc1cccc(C(C(=O)N(C)Cc2cc(C)no2)N(C)C)c1` (configuration not stated), the cytotoxicity at 10 µM came out at 4.94%.

Regarding `CC(C)(C)N1CC(c2ncc(-c3ccc4c(c3)OCCO4)[nH]2)CC1=O` (configuration not stated), the cytotoxicity at 10 µM amounted to 6.19%.

For the compound `O=C(CSCC1CC1)N1CCCC(c2nccn2Cc2cccnc2)C1` (configuration not stated), the cytotoxicity at 10 µM turned out to be 3.86%.

Turning to `COc1cccc(-c2cnnc(N(C)CCC3CCCCO3)n2)c1` (configuration not stated), the cytotoxicity at 10 µM stood at 12.7%.

As to `CCCc1n[nH]c(=O)n1[C@@H](CC)c1ccccc1`, the cytotoxicity at 10 µM is -5.22%.

Consider `Cn1cnnc1C1CCCN(Cc2nc(Cc3ccccc3)no2)C1` (configuration not stated), for which the cytotoxicity at 10 µM is -4.29%.

As to `COCCN(C)CC(=O)N1C[C@@H](C)[C@](O)(C(C)C)C1`, the cytotoxicity at 10 µM came to 4.9%.

As for `COc1ccc(OC)c(C2CCN(CC(C)(C)N3CCOCC3)C2)c1` (configuration not stated), the cytotoxicity at 10 µM is -0.359%.

Regarding `C=C(C)COc1ccccc1CN1CCC(C(=O)NCC)C1` (configuration not stated), the cytotoxicity at 10 µM is 11.6%.

On to `CC(C)C[C@H](NCc1cc(O)c2cccc(F)c2n1)C(N)=O`, for which the cytotoxicity at 10 µM is 5.71%.

Turning to `Cn1cccc1-c1cc(C(=O)N2CCCC2C(F)(F)F)[nH]n1` (configuration not stated), the cytotoxicity at 10 µM was -0.968%.

For the compound `CC(C)[C@H]1CN(C(=O)CC2CCC2)C[C@@H]1N(C)C`, the cytotoxicity at 10 µM worked out at 8.91%.

As to `O=C(CSCC1CC1)N1CCCC(c2nccn2Cc2ccccn2)C1` (configuration not stated), the cytotoxicity at 10 µM turned out to be 1.34%.

With `O=C(C1CC(=O)N(c2ccccc2)C1)N1CCC2(CC1)OCCO2` (configuration not stated), the cytotoxicity at 10 µM amounted to 1.87%.

Regarding `CC1CCCN(CCNC(=O)c2ccn(-c3ccc(F)cc3)n2)C1` (configuration not stated), the cytotoxicity at 10 µM was -0.734%.

On to `O=C(CN1C=Nc2ccccc2S1(=O)=O)NCc1ccccc1F`, for which the cytotoxicity at 10 µM is -3.73%.

In the case of `CN(C)c1ccc(C(=O)N2CCCC(n3cccn3)C2)nn1` (configuration not stated), the cytotoxicity at 10 µM is -4.43%.

`Cc1cnc2c(S(=O)(=O)NCC3CCOC3)cccc2c1` (configuration not stated): the cytotoxicity at 10 µM is -6.94%.

With `CC(C)(C)c1ncc(C(=O)NC(C(N)=O)c2ccccc2)s1` (configuration not stated), the cytotoxicity at 10 µM is -1.96%.

Turning to `Cc1cc(NC(=O)CN(C)C2CCCN(c3cccnn3)C2)on1` (configuration not stated), the cytotoxicity at 10 µM was -5.93%.

With `CN(C)c1ccc(C(=O)N2CCCC2c2noc(C3CC3)n2)nn1` (configuration not stated), the cytotoxicity at 10 µM was -8.36%.

Regarding `CN(Cc1noc(C2CC2)n1)C1CCN(Cc2ncc[nH]2)C1` (configuration not stated), the cytotoxicity at 10 µM was -1.87%.

As to `CCc1cc(CNC(=O)N2CCC(Cc3cnn(C)c3)C2)on1` (configuration not stated), the cytotoxicity at 10 µM is -6.04%.

`CNc1nc(CNC(=O)Nc2cccc(Cl)c2OC)cs1`: the cytotoxicity at 10 µM was -12.4%.

For the compound `Cc1cnn(CCNCc2nnc(Cc3ccccc3)o2)c1`, the cytotoxicity at 10 µM was -8.63%.

On to `CC(C(=O)NCCOc1ccccc1)n1cncn1` (configuration not stated), for which the cytotoxicity at 10 µM is -6.85%.

Consider `Cn1cc(C(=O)CC2CCCN2C(=O)c2coc3ccccc23)cn1` (configuration not stated), for which the cytotoxicity at 10 µM was -0.65%.

On to `CCNC(c1ccc(Cl)cc1)c1cccnc1` (configuration not stated), for which the cytotoxicity at 10 µM is 5.71%.

In the case of `CS(=O)(=O)NCC1CCCN(C(=O)COCC(F)(F)F)C1` (configuration not stated), the cytotoxicity at 10 µM was -3.12%.

`CC(C(=O)NCc1ccnc(N2CCN(C)CC2)c1)n1cccn1` (configuration not stated): the cytotoxicity at 10 µM is -10.2%.

For `c1cncc(OC[C@]23COC[C@H]2CN(Cc2ccsc2)C3)c1`, the cytotoxicity at 10 µM is 14.7%.

For the compound `c1cnc(NC2COC3(CCN(Cc4ccoc4)CC3)C2)nc1` (configuration not stated), the cytotoxicity at 10 µM came out at 2.11%.

`CC(C)c1nn(C)c(N(C)C)c1CNCCC(=O)N(C)C`: the cytotoxicity at 10 µM is -6.02%.

As to `Cn1cc(CN2CC[C@H]3O[C@@H](COCc4cccnc4)CC[C@H]32)cn1`, the cytotoxicity at 10 µM is -73.8%.

As to `COC1COC2(CCN(Cc3ccccc3F)CC2)C1` (configuration not stated), the cytotoxicity at 10 µM was -5.58%.

Source of the values: ChEMBL document CHEMBL4513216, “Probing the Open Global Health Chemical Diversity Library for Multistage-Active Starting Points for Next-Generation Antimalarials” (ACS Infect Dis, 2020).
